From ChEMBL document CHEMBL1143349, “Novel non-peptide nociceptin/orphanin FQ receptor agonist, 1-[1-(1-Methylcyclooctyl)-4-piperidinyl]-2-[(3R)-3-piperidinyl]-1H-benzimidazole: design, synthesis, and structure-activity relationship of oral receptor occupancy in the brain for orally potent antianxiety drug” (J Med Chem, 2009) come the findings set out here.

For test [1], the target named is T1, Nociceptin receptor (Homo sapiens, UniProt P41146). In words: Agonist activity at human NOP receptor expressed in HEK293 cells by [35S]GTPgammaS binding. Format: functional, cell-based.
In test [2] the target is T1, Nociceptin receptor. In words: Displacement of [3H]N/OFQ from human NOP receptor expressed in HEK293 cells. Format: cell-based.
The target of test [3] is T2, Mu-type opioid receptor (Homo sapiens, UniProt P35372). In words: Displacement of [3H]DAMGO from human mu opioid receptor expressed in CHOK1 cells. Format: cell-based, CHO-K1.
In test [4] the target is T2, Mu-type opioid receptor. In words: Agonist activity at human mu opioid receptor expressed in CHOK1 cells by [35S]GTPgammaS binding. Format: functional, cell-based, CHO-K1.
In another test the test system is Mus musculus. Nature of the test: Ex vivo receptor occupancy of NOP receptor in ddY mouse brain at 10 mg/kg, po after 1 hr by [3H]N/OFQ binding assay. It counts as functional. Put shortly: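 Male ddY mice (5-6 week), water-deprived 24 h, dosed orally at 10 mg/kg in 0.1% methylcellulose. Brain removed 1 h later; cerebellum and medulla discarded, membranes prepared at 4 °C. Membranes (160 µg protein) incubated with 0.3 nM [3H]N/OFQ, 30 min, 25 °C; filtration read-out. Nonspecific binding with 1 µM N/OFQ. Occupancy is inhibition of specific binding versus vehicle-treated mice, three mice, mean ± SEM.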

The target of test [5] is T3, Kappa-type opioid receptor (Homo sapiens, UniProt P41145). Nature of the test: Displacement of [3H]enadoline from human kappa opioid receptor expressed in HEK293 cells. It counts as cell-based.
The target of test [6] is T4, Delta-type opioid receptor (Homo sapiens, UniProt P41143). In words: Displacement of [3H]DPDPE from human delta opioid receptor expressed in CHOK1 cells. Format: cell-based, CHO-K1.
Test [7] has as its target T3, Kappa-type opioid receptor. Nature of the test: Agonist activity at human kappa opioid receptor expressed in HEK293 cells by [35S]GTPgammaS binding. It counts as functional, cell-based.
In test [8] the target is T4, Delta-type opioid receptor. In words: Agonist activity at human delta opioid receptor expressed in CHOK1 cells by [35S]GTPgammaS binding. Format: functional, cell-based, CHO-K1.
The target of test [9] is T4, Delta-type opioid receptor. Nature of the test: Displacement of [3H]DPDPE from human delta opioid receptor expressed in CHOK1 cells at 1 uM. Conditions: CHO-K1. It counts as cell-based.

T2 sequence (P35372 whole entry): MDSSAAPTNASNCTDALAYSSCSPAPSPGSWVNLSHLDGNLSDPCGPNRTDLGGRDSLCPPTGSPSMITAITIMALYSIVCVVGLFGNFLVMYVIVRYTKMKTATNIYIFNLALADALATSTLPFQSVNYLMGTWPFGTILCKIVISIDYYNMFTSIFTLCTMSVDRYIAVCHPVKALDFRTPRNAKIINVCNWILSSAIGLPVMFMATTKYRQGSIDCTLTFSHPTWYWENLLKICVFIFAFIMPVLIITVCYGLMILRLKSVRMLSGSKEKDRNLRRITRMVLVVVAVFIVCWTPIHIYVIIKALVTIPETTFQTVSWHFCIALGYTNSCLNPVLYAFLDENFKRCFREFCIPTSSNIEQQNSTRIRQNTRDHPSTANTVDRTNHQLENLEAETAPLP
T1 sequence (P41146 whole entry): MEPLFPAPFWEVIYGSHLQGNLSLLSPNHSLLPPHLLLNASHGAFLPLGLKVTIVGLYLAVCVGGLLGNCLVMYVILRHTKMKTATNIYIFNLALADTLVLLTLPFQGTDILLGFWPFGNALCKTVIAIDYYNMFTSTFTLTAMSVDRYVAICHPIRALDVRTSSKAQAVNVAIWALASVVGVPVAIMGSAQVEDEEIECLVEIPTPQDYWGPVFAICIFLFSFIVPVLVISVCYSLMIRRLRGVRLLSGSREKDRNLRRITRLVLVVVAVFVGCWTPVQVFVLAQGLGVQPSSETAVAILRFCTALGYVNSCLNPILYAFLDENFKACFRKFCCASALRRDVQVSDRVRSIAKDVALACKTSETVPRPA
T3 sequence (P41145 whole entry): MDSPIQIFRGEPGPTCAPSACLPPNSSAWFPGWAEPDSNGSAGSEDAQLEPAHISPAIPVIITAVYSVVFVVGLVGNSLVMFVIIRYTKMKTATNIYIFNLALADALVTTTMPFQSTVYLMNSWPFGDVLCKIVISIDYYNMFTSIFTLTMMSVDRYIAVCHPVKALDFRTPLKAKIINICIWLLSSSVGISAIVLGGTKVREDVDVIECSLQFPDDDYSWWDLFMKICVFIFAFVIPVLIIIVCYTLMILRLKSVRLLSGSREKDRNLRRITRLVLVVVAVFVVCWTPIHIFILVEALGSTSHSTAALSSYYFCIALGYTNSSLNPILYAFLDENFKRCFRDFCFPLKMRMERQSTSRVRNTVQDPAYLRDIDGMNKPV
T4 sequence (P41143 whole entry): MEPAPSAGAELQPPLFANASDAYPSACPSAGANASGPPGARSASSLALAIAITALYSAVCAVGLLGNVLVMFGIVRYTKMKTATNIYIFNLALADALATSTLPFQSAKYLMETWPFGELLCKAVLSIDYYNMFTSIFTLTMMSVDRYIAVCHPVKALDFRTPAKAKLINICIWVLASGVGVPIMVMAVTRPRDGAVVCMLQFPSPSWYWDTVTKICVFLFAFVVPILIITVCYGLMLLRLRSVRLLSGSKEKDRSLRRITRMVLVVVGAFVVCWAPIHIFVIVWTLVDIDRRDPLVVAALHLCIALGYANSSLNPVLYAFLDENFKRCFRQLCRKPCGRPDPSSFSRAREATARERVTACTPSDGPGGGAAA

Regarding `CC1(N2CCC(n3c(-c4ccc5cc[nH]c5c4)nc4ccccc43)CC2)CCCCCCC1`, the concentration giving a half-maximal response (EC50) on Nociceptin receptor [1] was 13 nM; on Mu-type opioid receptor [4] it was 8630 nM. Also, the Ki turned out to be 1.7 nM at Nociceptin receptor [2] and 151 nM on Mu-type opioid receptor [3]. Besides, the Activity in the test on Mus musculus was -10%.
Turning to `CN1CCC[C@H](c2nc3ccccc3n2C2CCN(C3(C)CCCCCCC3)CC2)C1`, the EC50 on Nociceptin receptor [1] came out at 1.6 nM; at Mu-type opioid receptor [4], 71 nM; in [7] it was 13 nM; in test [8], 389 nM. Besides, the Ki at Nociceptin receptor [2] is 0.24 nM; at Mu-type opioid receptor [3], 11 nM; in test [5] it was 10 nM; in test [6] it was 110 nM.
As to `CC1(N2CCC(n3c(-c4ccc(F)c(Cl)c4)nc4ccccc43)CC2)CCCCCCC1`, the Ki on Mu-type opioid receptor [3] was determined as 45 nM. In addition, the EC50 at Mu-type opioid receptor [4] was 759 nM. In addition, in the test on Mus musculus, the Activity was found to be 31%.
With `CC1(N2CCC(n3c(-c4cccc(CN)c4)nc4ccccc43)CC2)CCCCCCC1`, the figures for the Ki (at Mu-type opioid receptor [3]; in [5]; in test [6]) were 20 nM, 72 nM and 140 nM, respectively. Also, the EC50 on Mu-type opioid receptor [4] was 340 nM; in test [7] it was 154 nM. Further, the Activity with Mus musculus came out at 30%.
With `CC1(N2CCC(n3cnc4ccccc43)CC2)CCCCCCC1`, on Mu-type opioid receptor [3], the affinity, expressed as Ki, was 11 nM.
`CC1(N2CCC(n3c([C@@H]4CCCNC4)nc4ccccc43)CC2)CCCCCCC1`: the figures for the inhibitory constant (Ki) in test [5] and in test [6] were 23.1 nM and more than 667 nM, respectively. Further, the EC50 was determined as 80 nM in test [7] and 4700 nM in test [8]. In the test with Mus musculus, the Activity is 53%.
As to `CN1CCC[C@@H](c2nc3ccccc3n2C2CCN(C3(C)CCCCCCC3)CC2)C1`, the EC50 amounted to 1.4 nM on Nociceptin receptor [1], 67 nM on Mu-type opioid receptor [4], 70 nM in test [7] and 2190 nM in [8]. For the same compound, the Ki was 0.2 nM at Nociceptin receptor [2], 3.7 nM at Mu-type opioid receptor [3], 25 nM in test [5] and more than 500 nM in test [6]. For the same compound, in the test on Mus musculus, the Activity turned out to be 61%.
As for `CC1(N2CCC(n3c(-c4cc5ccccc5o4)nc4ccccc43)CC2)CCCCCCC1`, the values for the half-maximal effective concentration (EC50) at Nociceptin receptor [1] and on Mu-type opioid receptor [4] were 3.1 nM and 3670 nM, respectively. Moreover, the Ki at Nociceptin receptor [2] was 0.53 nM; at Mu-type opioid receptor [3], 102 nM. Further, in the test with Mus musculus, the Activity amounted to 34%.
`CC1(N2CCC(n3c(-c4cccc(C(F)(F)F)c4)nc4ccccc43)CC2)CCCCCCC1`: the concentration giving a half-maximal response (EC50) on Nociceptin receptor [1] amounted to 5.7 nM; on Mu-type opioid receptor [4], 10000 nM; in [7], 1580 nM. In addition, the Ki on Nociceptin receptor [2] amounted to 0.63 nM; on Mu-type opioid receptor [3], 65 nM; in [5] it was 352 nM; in test [6] it was 58 nM. Further, the Activity with Mus musculus came to 3.2%.
Consider `CC1(N2CCC(n3c(-c4cccc(OCCO)c4)nc4ccccc43)CC2)CCCCCCC1`, for which the EC50 on Nociceptin receptor [1] was 2.6 nM; at Mu-type opioid receptor [4], more than 393 nM; in test [7] it was 48 nM. Moreover, the inhibition constant Ki at Nociceptin receptor [2] is 0.3 nM; at Mu-type opioid receptor [3], 11 nM; in test [5], 43 nM; in [6], 9.5 nM. In addition, in the test on Mus musculus, the Activity amounted to 38%.
With `CC1CN(c2nc3ccccc3n2C2CCN(C3(C)CCCCCCC3)CC2)CC(C)N1` (configuration not stated), the values for the Ki (at Mu-type opioid receptor [3]; in test [5]) were 21 nM and 15 nM, respectively. In addition, the results for the EC50 (at Mu-type opioid receptor [4]; in test [7]) were 193 nM and 18 nM, respectively. Moreover, the Activity in test [9] was found to be 29%.
Take `CC1(N2CCC(n3c([C@H]4CCCNC4)nc4ccccc43)CC2)CCCCCCC1`: the Ki in test [5] stood at 9.2 nM; in test [6], 168 nM. The concentration for a half-maximal effect (EC50) in test [7] was found to be 8.4 nM; in [8] it was 514 nM.
For `CC1(N2CCC(n3c(-c4cccc(S(C)(=O)=O)c4)nc4ccccc43)CC2)CCCCCCC1`, the EC50 on Nociceptin receptor [1] came to 1.6 nM; on Mu-type opioid receptor [4], 288 nM. In addition, the inhibitory constant (Ki) on Nociceptin receptor [2] was 0.15 nM; on Mu-type opioid receptor [3], 6.3 nM. Moreover, the Activity in the test with Mus musculus amounted to 34%.
